ChEMBL document CHEMBL1122341, “Prostaglandin isosteres. 2. Chain-modified thiazolidinone prostaglandin analogues as renal vasodilators” (1983)

Columns and labels:
Canis familiaris [1] = test: Effect on renal blood flow in conscious dogs dosed at 5 mg/kg, observed at 1-2 h; assay type: functional, Canis lupus familiaris, Kidney
Outline: (§1)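 Conscious dogs; aortic catheter for blood pressure and heart rate, with renal and lower aortic blood flow monitored. After a 30-min control period the compound was given orally and the variables were followed for a further 5 h, recorded every 2 min. Readings were averaged over the control period and each hourly postdose period; means ± SE.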

Canis familiaris [2] = test: Effect on heart rate in conscious dogs dosed at 5 mg/kg, observed at 3-4 h; assay type: functional, Canis lupus familiaris; outline: as §1
Canis familiaris [3] = test: Effect on renal blood flow in conscious dogs dosed at 5 mg/kg, observed at 3-4 h; assay type: functional, Canis lupus familiaris; outline: as §1
Canis familiaris [4] = test: Effect on lower arterial blood pressure in conscious dogs dosed at 5 mg/kg, observed at 1-2 h; assay type: functional, Canis lupus familiaris; outline: as §1
Canis familiaris [5] = test: Effect on heart rate in conscious dogs dosed at 5 mg/kg, observed at 0-1 h; assay type: functional, Canis lupus familiaris; outline: as §1
Canis familiaris [6] = test: Effect on renal blood flow in conscious dogs dosed at 5 mg/kg, observed at 2-3 h; assay type: functional, Canis lupus familiaris, Kidney; outline: as §1
Canis familiaris [7] = test: Effect on lower arterial blood pressure in conscious dogs dosed at 5 mg/kg, observed at 4-5 h; assay type: functional, Canis lupus familiaris; outline: as §1
Canis familiaris [8] = test: Effect on heart rate in conscious dogs dosed at 5 mg/kg, observed at 4-5 h; assay type: functional, Canis lupus familiaris; outline: as §1
Canis familiaris [9] = test: Effect on heart rate in conscious dogs dosed at 5 mg/kg, observed at 2-3 h; assay type: functional, Canis lupus familiaris; outline: as §1
Canis familiaris [10] = test: Effect on lower aortic blood flow in conscious dogs dosed at 5 mg/kg, observed at 1-2 h; assay type: functional, Canis lupus familiaris, Aorta; outline: as §1
Canis familiaris [11] = test: Effect on lower aortic blood flow in conscious dogs dosed at 5 mg/kg, observed at 3-4 h; assay type: functional, Canis lupus familiaris, Aorta; outline: as §1
Canis familiaris [12] = test: Effect on lower aortic blood flow in conscious dogs dosed at 5 mg/kg, observed at 2-3 h; assay type: functional, Canis lupus familiaris, Aorta; outline: as §1
Canis familiaris [13] = test: Effect on heart rate in conscious dogs dosed at 5 mg/kg, observed at 1-2 h; assay type: functional, Canis lupus familiaris; outline: as §1
Canis familiaris [14] = test: Effect on renal blood flow in conscious dogs dosed at 5 mg/kg, observed at 0-1 h; assay type: functional, Canis lupus familiaris; outline: as §1
Canis familiaris [15] = test: Effect on renal blood flow in conscious dogs dosed at 5 mg/kg, observed at 4-5 h; assay type: functional, Canis lupus familiaris; outline: as §1
Canis familiaris [16] = test: Effect on lower arterial blood pressure in conscious dogs dosed at 5 mg/kg, observed at 0-1 h; assay type: functional, Canis lupus familiaris; outline: as §1
Canis familiaris [17] = test: Effect on lower arterial blood pressure in conscious dogs dosed at 5 mg/kg, observed at 3-4 h; assay type: functional, Canis lupus familiaris; outline: as §1
Canis familiaris [18] = test: Effect on lower aortic blood flow in conscious dogs dosed at 5 mg/kg, observed at 0-1 h; assay type: functional, Canis lupus familiaris, Aorta; outline: as §1
Canis familiaris [19] = test: Effect on lower aortic blood flow in conscious dogs dosed at 5 mg/kg, observed at 4-5 h; assay type: functional, Canis lupus familiaris, Aorta; outline: as §1
Canis familiaris [20] = test: Effect on lower arterial blood pressure in conscious dogs dosed at 5 mg/kg, observed at 2-3 h; assay type: functional, Canis lupus familiaris; outline: as §1
Canis familiaris [21] = test: Effect on renal plasma flow in conscious dogs dosed at 0.4 mg/kg (pretreatment); assay type: functional, Canis lupus familiaris
Outline: (§2)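 Trained conscious female mongrel dogs, postabsorptive, given 500 mL tap water orally 1-1.5 h beforehand. Effective renal plasma flow was taken as renal p-aminohippurate clearance: priming 8 mg/kg iv, then 0.3 (mg/kg)/min in isotonic NaCl. Two 30-min control clearance periods, a single iv dose (Na salt, aqueous), then four 30-min periods. Plasma sampled at midpoints; means ± SEM.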

Canis familiaris [22] = test: Percent change in renal plasma flow in conscious dogs dosed at 0.2 mg/kg; assay type: functional, Canis lupus familiaris; outline: as §2
Canis familiaris [23] = test: Percent change in renal plasma flow in conscious dogs dosed at 0.4 mg/kg; assay type: functional, Canis lupus familiaris; outline: as §2
Canis familiaris [24] = test: Effect on renal plasma flow in conscious dogs dosed at 0.2 mg/kg (post-treatment); assay type: functional, Canis lupus familiaris; outline: as §2
Canis familiaris [25] = test: Effect on renal plasma flow in conscious dogs dosed at 0.4 mg/kg (post-treatment); assay type: functional, Canis lupus familiaris; outline: as §2
Canis familiaris [26] = test: Effect on renal plasma flow in conscious dogs dosed at 10 mg/kg (post-treatment); assay type: functional, Canis lupus familiaris; outline: as §2
Canis familiaris [27] = test: Effect on renal plasma flow in conscious dogs dosed at 10 mg/kg (pretreatment); assay type: functional, Canis lupus familiaris; outline: as §2
Canis familiaris [28] = test: Effect on renal plasma flow in conscious dogs dosed at 0.2 mg/kg (pretreatment); assay type: functional, Canis lupus familiaris; outline: as §2
Canis familiaris [29] = test: Percent change in renal plasma flow in conscious dogs dosed at 10 mg/kg; assay type: functional, Canis lupus familiaris; outline: as §2
Canis familiaris [30] = test: Percent change in renal plasma flow in conscious dogs dosed at 0.025 mg/kg; assay type: functional, Canis lupus familiaris; outline: as §2
Canis familiaris [31] = test: Percent change in renal plasma flow in conscious dogs dosed at 0.05 mg/kg; assay type: functional, Canis lupus familiaris; outline: as §2
Canis familiaris [32] = test: Effect on renal plasma flow in conscious dogs dosed at 0.025 mg/kg (post-treatment); assay type: functional, Canis lupus familiaris; outline: as §2
Canis familiaris [33] = test: Effect on renal plasma flow in conscious dogs dosed at 0.025 mg/kg (pretreatment); assay type: functional, Canis lupus familiaris; outline: as §2
Canis familiaris [34] = test: Effect on renal plasma flow in conscious dogs dosed at 0.05 mg/kg (post-treatment); assay type: functional, Canis lupus familiaris; outline: as §2
Canis familiaris [35] = test: Effect on renal plasma flow in conscious dogs dosed at 0.05 mg/kg (pretreatment); assay type: functional, Canis lupus familiaris; outline: as §2
Canis familiaris [36] = test: Percent change in renal resistance in anesthetized dogs after infusion of compound at 60 nM/kg/min; assay type: functional, Canis lupus familiaris; details: in the assay text read “60 ng/kg/min” for “60 nM/kg/min”
Outline: (§3)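 Vinbarbital-anesthetized dogs with an electromagnetic flow probe on the left renal artery and an aortic catheter for pressure. Saline was infused intrarenally for 30 min as pretreatment. Percent change was calculated from the maximum decrease in renal resistance versus pretreatment.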

Canis familiaris [37] = test: Percent change in renal resistance in anesthetized dogs after infusion of compound at 110 nM/kg/min; assay type: functional, Canis lupus familiaris; outline: as §3
Canis familiaris [38] = test: Percent change in renal resistance in anesthetized dogs after infusion of compound at 10 nM/kg/min; assay type: functional, Canis lupus familiaris; outline: as §3
Canis familiaris [39] = test: Percent change in renal resistance in anesthetized dogs after infusion of compound at 50 nM/kg/min; assay type: functional, Canis lupus familiaris
Canis familiaris [40] = test: Percent change in renal plasma flow in conscious dogs dosed at 0.1 mg/kg; assay type: functional, Canis lupus familiaris; outline: as §2
Canis familiaris [41] = test: Effect on renal plasma flow in conscious dogs dosed at 0.1 mg/kg (post-treatment); assay type: functional, Canis lupus familiaris; outline: as §2
Canis familiaris [42] = test: Percent change in renal resistance in anesthetized dogs after infusion of compound at 25 nM/kg/min; assay type: functional, Canis lupus familiaris
Canis familiaris [43] = test: Effect on renal plasma flow in conscious dogs dosed at 0.1 mg/kg (pretreatment); assay type: functional, Canis lupus familiaris; outline: as §2
[44] = dose 1 mg/kg, in the assay text read “dosed at 1 mg/kg” for “dosed at 5 mg/kg”

| Structure (SMILES) | Mean RBF (Canis familiaris [1]) [mL/min] | Mean HR (Canis familiaris [2]) [beats min-1] | Mean RBF (Canis familiaris [3]) [mL/min] | Mean blood pressure (Canis familiaris [4]) [mmHg] | Mean HR (Canis familiaris [5]) [beats min-1] | Mean blood pressure (Canis familiaris [7]) [mmHg] | Mean HR (Canis familiaris [8]) [beats min-1] | Mean HR (Canis familiaris [9]) [beats min-1] | Mean LAF (Canis familiaris [10]) [mL/min] | Mean LAF (Canis familiaris [11]) [mL/min] | Mean LAF (Canis familiaris [12]) [mL/min] | Mean HR (Canis familiaris [13]) [beats min-1] | Mean RBF (Canis familiaris [14]) [mL/min] | Mean RBF (Canis familiaris [15]) [mL/min] | Mean blood pressure (Canis familiaris [16]) [mmHg] | Mean blood pressure (Canis familiaris [17]) [mmHg] | Mean LAF (Canis familiaris [18]) [mL/min] | Mean LAF (Canis familiaris [19]) [mL/min] | Mean blood pressure (Canis familiaris [20]) [mmHg] | Change (Canis familiaris [22]) [%] | other results |
| --- | --- | --- | --- | --- | --- | --- | --- | --- | --- | --- | --- | --- | --- | --- | --- | --- | --- | --- | --- | --- | --- |
| CCCCCC(O)CCN1C(=O)CSC1CCCc1ccc(C(=O)O)cc1 (stereo not drawn) | 241 | 92 | 183 | 108 | 103 | 116 | 84 | 107 | 560 | 521 | 625 | 118 | 201 | 159 | 118 | 116 | 546 | 510 | 116 |  | Mean RBF (Canis familiaris [6]; dose 5 mg/kg): 209 mL/min |
| O=C(O)CCCCCCC1SCC(=O)N1CCC1(O)CCCCC1 (stereo not drawn) | 150 | 94 | 176 | 74 | 180 | 104 | 88 | 113 | 742 | 510 | 530 | 185 | 97 | 160 | 59 | 100 | 772 | 388 | 92 |  | Mean RBF (Canis familiaris [6]; [44]): 199 mL/min |
| CCCCCC(O)CCN1C(=O)CSC1CCCCCCC(=O)O (stereo not drawn) | 110 | 82 | 116 | 146 | 126 | 132 | 76 | 85 | 424 | 427 | 432 | 79 | 181 | 111 | 123 | 133 | 420 | 386 | 140 |  | Mean RBF (Canis familiaris [6]; dose 5 mg/kg): 110 mL/min |
| O=C(O)c1ccc(CCC[C@@H]2SCC(=O)N2CCC2(O)CCCCC2)cc1 |  |  |  |  |  |  |  |  |  |  |  |  |  |  |  |  |  |  |  | 6 | Activity (Canis familiaris [21]): 136 mL/min; Change (Canis familiaris [23]): 8%; Activity (Canis familiaris [24]): 146 mL/min; Activity (Canis familiaris [25]): 147 mL/min; Activity (Canis familiaris [26]): 151 mL/min; Activity (Canis familiaris [27]): 139 mL/min; Activity (Canis familiaris [28]): 138 mL/min; Change (Canis familiaris [29]): 9% |
| O=C(O)c1ccc(CCC[C@H]2SCC(=O)N2CCC2(O)CCCCC2)cc1 |  |  |  |  |  |  |  |  |  |  |  |  |  |  |  |  |  |  |  | 104 | Change (Canis familiaris [30]): 54%; Change (Canis familiaris [31]): 62%; Activity (Canis familiaris [32]): 239 mL/min; Activity (Canis familiaris [24]): 292 mL/min; Activity (Canis familiaris [33]): 155 mL/min; Activity (Canis familiaris [34]): 289 mL/min; Activity (Canis familiaris [28]): 143 mL/min; Activity (Canis familiaris [35]): 178 mL/min |
| CCCCC[C@H](O)/C=C/[C@H]1[C@H](O)CC(=O)[C@@H]1C/C=C\CCCC(=O)O [DINOPROSTONE] |  |  |  |  |  |  |  |  |  |  |  |  |  |  |  |  |  |  |  |  | Change (Canis familiaris [36]): -29%; Change (Canis familiaris [37]): -35%; Change (Canis familiaris [38]): -13% |
| O=C(O)c1ccc(CCCC2SCC(=O)N2CCC2(O)CCCCC2)cc1 (stereo not drawn) | 211 | 131 | 233 | 89 | 122 | 98 | 136 | 144 | 597 | 492 | 521 | 169 | 179 | 242 | 105 | 101 | 486 | 477 | 97 | 137 | Mean RBF (Canis familiaris [6]; [44]): 226 mL/min; Change (Canis familiaris [39]): -28%; Change (Canis familiaris [31]): 62%; Change (Canis familiaris [40]): 52%; Activity (Canis familiaris [24]): 322 mL/min; Activity (Canis familiaris [41]): 216 mL/min; Change (Canis familiaris [42]): -24%; Activity (Canis familiaris [43]): 142 mL/min; Change (Canis familiaris [38]): -13%; Activity (Canis familiaris [34]): 240 mL/min; Activity (Canis familiaris [28]): 136 mL/min; Activity (Canis familiaris [35]): 148 mL/min |
